Only some compounds are listed: those with a hit (about 2.9% of all), similar ones and a draw of the others.
MT stabilizer = microtubule stabilization, imaging screen | HeLa tubulin immunostaining HCS, 24 h; share of cells brighter than vehicle mean+2SD | 200,000 compounds, 0.83% hits | AID 2205 | % tubulin-high responders, % at 10 µM;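 active means plate Z-score above 3 for both tubulin-high and condensed-nucleus cell shares, with cell loss under 80%, at 10 µM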;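 further: anti alpha tubulin signal scored within the nucleus-defined area of each cell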
Wee1 stabilizer = blocks degradation of human Wee1 kinase | P30291 | HeLa Luc-Wee1K328M stability, luciferase luminescence; 100% = proteasome inhibitor MG132 effect | reporter increase, % at 5 µM | 220,000 compounds, 1.2% hits;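 active means activation above the mean of all tested compounds plus 3 SD, set per screening run, cut at about 8.8% in these data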;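 further: cells exposed to compound for 20 h before luminescence read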
Target sequence (P30291 whole entry K328M): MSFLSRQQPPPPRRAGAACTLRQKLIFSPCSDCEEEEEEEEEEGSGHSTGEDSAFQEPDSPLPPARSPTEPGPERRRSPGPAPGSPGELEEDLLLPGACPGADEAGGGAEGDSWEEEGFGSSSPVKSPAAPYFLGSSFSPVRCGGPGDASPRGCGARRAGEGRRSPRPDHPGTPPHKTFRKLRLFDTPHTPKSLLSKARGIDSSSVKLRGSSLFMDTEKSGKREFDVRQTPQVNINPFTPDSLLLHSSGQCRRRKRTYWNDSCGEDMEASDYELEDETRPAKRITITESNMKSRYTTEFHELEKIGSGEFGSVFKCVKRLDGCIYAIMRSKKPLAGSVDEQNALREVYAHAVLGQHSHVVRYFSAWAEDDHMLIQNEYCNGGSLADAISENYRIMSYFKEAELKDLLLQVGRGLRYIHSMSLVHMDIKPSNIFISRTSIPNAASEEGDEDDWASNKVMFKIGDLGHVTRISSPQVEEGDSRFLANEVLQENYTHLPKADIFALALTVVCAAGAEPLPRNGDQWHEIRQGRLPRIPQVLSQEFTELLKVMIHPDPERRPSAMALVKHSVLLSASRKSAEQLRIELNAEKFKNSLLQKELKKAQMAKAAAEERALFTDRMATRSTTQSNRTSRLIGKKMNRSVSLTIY
bCat nuc transl = modulators of beta-catenin nuclear translocation. HeLa beta-catenin nuclear translocation, immunofluorescence imaging. nuclear translocation activity, % at 5 µM. 190,000 compounds, 0.3% hits. AID 1665;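 active means nuclear translocation activity above 50% at 5 µM, with a well cell count of 50 or more; inconclusive means wells under 50 cells across six images, flagged as toxic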;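 further: per-cell ratio of nuclear to cytoplasmic median beta-catenin stain intensity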
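System: Human HeLa cells, endogenous beta-catenin | Compound dosing: 5 µM primary, 0.02–20 µM confirmation | Timing: 24 h compound exposure at 37°C, 5% CO2 | Measured by: Fluorescence imaging of beta-catenin antibody stain plus DAPI | Read-out basis: % activation of per-cell nuclear versus cytoplasmic median beta-catenin signal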
Autophagy HCS = alters autophagy in cells | calls only at 10 µM (by protocol) | MEF GFP-LC3 puncta imaging; test concentration mostly 10 µM | 190,000 compounds, 0.98% hits | AID 463193;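 active means percentage of spot-positive cells more than 3 SD above its plate mean, without a fluorescence outlier flag or 80% toxicity; inconclusive means no clear call, values can overlap the other calls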
Insulin prom up = MIN6 insulin promoter up-regulation. MIN6 insulin promoter-GFP reporter, high-content imaging; active compounds read high. z-score at 5 µM. 190,000 compounds, 0.3% hits. AID 1625;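 active means z-score above 3 at 5 µM with at least 500 cells counted in the well; inconclusive means wells under 500 cells, flagged as cytotoxic or low count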
Hits are given with their value; . = inactive; ? = inconclusive; / = not tested or not shown; + = active, no number.

SMILES	MT stabilizer	Wee1 stabilizer	bCat nuc transl	Autophagy HCS	Insulin prom up
CN1CCN(C(=O)CN(C)S(=O)(=O)c2ccc3ccccc3c2)CC1	.	.	.	+	.
NS(=O)(=O)c1ccc(NC(=O)COC(=O)COc2ccccc2)cc1	.	.	.	.	.
O=C(/C=C/c1ccco1)Nc1ccc(-c2nc3ccccc3[nH]2)cc1	.	.	.	.	.
Cc1cc(C)c(C)c(S(=O)(=O)NC2CCN(Cc3ccccc3)CC2)c1C	.	.	.	.	.
CC(C)CC(C(=O)OCC(=O)Nc1ncc(Cl)cc1Cl)N1C(=O)c2ccccc2C1=O (stereo not given)	.	11	.	.	.
O=C1CSC(c2nn(-c3ccccc3)cc2-c2cc3ccccc3oc2=O)N1Cc1ccco1 (stereo not given)	.	.	.	.	.
CS(=O)(=O)N(CCc1ccccc1)CC(=O)N1CCc2ccccc2C1	.	.	.	.	.
O=S(=O)(Nc1nc(-c2sccc2Cl)cs1)c1cc(Cl)ccc1Cl	.	.	/	.	/
CCCCCCNS(=O)(=O)c1ccc(NC(=O)C2CCCO2)cc1 (stereo not given)	.	.	.	.	.
O=c1[nH]c(/C=C/c2cccc3ccccc23)nc2ccccc12	.	.	.	.	.
C=CCNCCCCOc1ccc(OCc2ccccc2)cc1	.	.	.	+	.
Cc1cc(NC(=O)c2cc(-c3ccncc3)nc3c(C)cccc23)no1	36.6	.	/	.	.
COc1ccc(CCNC(=S)N2CCC(Cc3ccccc3)CC2)cc1OC	.	.	.	.	.
N#CCc1c(C#N)c(N)nc(N2CCCC(O)C2)c1C#N (stereo not given)	.	.	.	.	.
Cn1c(NC(=O)/C=C/c2ccc(Cl)c(Cl)c2)cc(=O)n(C)c1=O	.	.	.	.	.
Cc1ccc(C)c(C(=O)NC2CC(C)(C)NC(C)(C)C2)c1	.	.	/	.	.
COc1ccc(OCCCC(=O)Nc2cc([N+](=O)[O-])ccc2C)cc1	.	.	.	.	.
O=C(O)c1cc2c(s1)-c1ccccc1CC2	.	.	.	.	.
C1CCC(c2nn3c(-c4n[nH]c5c4CCC5)nnc3s2)CC1	.	.	.	.	.
CCCC1CCc2c(sc(NC(=O)OCC)c2C#N)C1 (stereo not given)	52	.	.	.	/
CC(=O)c1ccc(NC(=O)C(C)OC(=O)c2ccc3c(c2)nc(C)n3-c2ccccc2)cc1 (stereo not given)	.	8.8	.	.	/
CCCS(=O)(=O)Nc1ccc2cn[nH]c2c1	.	.	.	.	.
COc1cccc(N2CCN(c3ncnc4c3[nH]c3ccc(F)cc34)CC2C)c1 (stereo not given)	26	.	.	+	.
CCCCC1(CO)C(=O)N(c2ccccc2)N(c2ccccc2)C1=O	/	.	.	/	.
CCOc1ccc(N2C(=O)CC(NCc3ccc(F)cc3)C2=O)cc1 (stereo not given)	.	.	.	+	.
SMILES	MT stabilizer	Wee1 stabilizer	bCat nuc transl	Autophagy HCS	Insulin prom up
Cc1cccc2cc(CN(Cc3ccco3)S(=O)(=O)c3ccc4c(c3)OCCO4)c(=O)[nH]c12	.	.	.	+	.
COc1ccc(S(=O)(=O)NN(C)c2nc(C(F)(F)F)nc3ccccc23)cc1	25	.	.	.	.
CC/C(=N/Nc1cccc(C)c1)c1cnnc(SC)n1	.	.	/	+	.
Fc1ccc(NC(=S)NCCN2CCOCC2)cc1	.	.	.	.	.
COc1ccc(OC)c(C2=NOC(C(=O)NCC3CCCO3)C2)c1 (stereo not given)	.	.	.	.	3.67
COC(=O)CCSCC(=O)N1N=C(c2ccc(Br)cc2)CC1c1cccc(OC)c1OC (stereo not given)	.	.	.	.	.
Cc1noc(C)c1CSc1nc2ccccc2c(=O)n1-c1ccccc1	42	.	.	.	.
COc1ccc(C2(CNC(=O)c3cccc([N+](=O)[O-])c3)CCOCC2)cc1	.	.	.	.	.
Cc1c(C(=O)OCC2CCCO2)[nH]c2c1C(=O)CC(c1ccco1)C2 (stereo not given)	40	.	89	.	.
O=C(CSc1nnc(NC(=O)Cc2ccc(F)cc2)s1)NCc1ccco1	.	10	.	.	.
COc1cc(/C=N\NC(=O)CN2CCOCC2)ccc1OCC(=O)Nc1ccc(C)c(C)c1	.	.	/	.	/
COc1ccccc1Cn1c(SCC(N)=O)nc2c(oc3ccccc32)c1=O	.	.	.	.	.
COc1cc(OC)cc(C(=O)N/N=C/c2ccc(OC)c(COc3ccc(F)cc3)c2)c1	.	.	212.7	.	.
ClCc1ncc(-c2ccc(Cl)cc2)o1	.	.	.	.	.
COc1ccc(-c2oc(NC(=O)CSc3ncn[nH]3)c(C#N)c2-c2ccc(OC)cc2)cc1	46.8	.	.	.	.
Cc1ccsc1C(=O)NNC(=O)C1C2C=CC(C2)C1C(=O)O (stereo not given)	.	10.2	.	.	.
Cc1ccc(-c2ccc(/C=N/O)o2)cc1[N+](=O)[O-]	.	.	.	.	.
Cc1ccc(-c2cc(C(=O)Nc3cc(C)on3)c3ccccc3n2)cc1	.	.	.	.	.
COc1ccc(-c2n(Cc3ccccc3)c3ccccc3[n+]2Cc2ccccc2)cc1	11	.	.	.	.
CCOc1c(N2CC(C)OC(C)C2)c(=O)c1=O (stereo not given)	/	9.4	.	/	.
COc1cc(S(=O)(=O)Nc2ccc(C)cc2)ccc1N=Cc1c(C)[nH]n(-c2ccccc2)c1=O	.	.	.	.	.
Cc1cccc(/C(N)=N/OC(=O)COc2ccccc2Cl)c1	.	12	.	.	.
CCOC(=O)Nc1nc(-c2ccccc2)c(C(=O)c2ccccc2)s1	.	.	/	+	.
COc1ccc(C2=NOC(C(=O)NCc3ccccn3)C2)cc1OC (stereo not given)	.	.	.	.	.
COC(=O)Cc1c(C(=O)OC)nnn1-c1ccc(OC)cc1	.	.	.	.	.
SMILES	MT stabilizer	Wee1 stabilizer	bCat nuc transl	Autophagy HCS	Insulin prom up
CCOC(=O)C1=C(C)NC(=O)NC1c1ccc2c(c1)OCCO2 (stereo not given)	.	.	.	.	.
Cc1ccc(C)c(-c2[nH]ncc2CN2CCCC(CO)(Cc3ccccc3C)C2)c1 (stereo not given)	.	.	.	.	.
COc1cccc2sc(Nc3nnc(-c4ccccc4Cl)o3)nc12	.	.	.	+	/
COc1ccc(/C=C/C(=O)Nc2cc(=O)n(C)c(=O)n2C)cc1	.	9.7	.	.	.
Cc1ccc(C)c(NC(=O)Cn2nnc(-c3ccc(N4CCOCC4)cc3)n2)c1	.	.	.	+	.
COc1cc(C)nc(NC(=S)N(C)C(=O)c2ccccc2)n1	/	.	.	/	.
COc1ccccc1N(C1=NCCCS1)S(=O)(=O)c1ccc(C(C)(C)C)cc1	.	.	.	.	.
O=C1OCC2=C1C(c1ccccc1)CC(=O)N2c1ccccc1 (stereo not given)	.	.	.	.	/
Cc1ccc(N/N=C(\Cc2nc3ccccc3[nH]2)c2ccccc2)cc1	.	16.1	106.7	.	.
COc1ccccc1-c1c(C(F)(F)F)oc2cc(OC(=O)c3ccc([N+](=O)[O-])cc3)ccc2c1=O	.	.	.	.	.
COc1ccc(C(=O)c2ccc(N(C)C)cc2)c2ccccc12	.	.	.	+	/
CN(C)C(=O)C12CCC(C)(c3nc4ccccc4nc31)C2(C)C (stereo not given)	.	.	.	.	3.4

Compound activity: PubChem, several laboratories
